High-throughput results as filed in PubChem BioAssay.
Rows were chosen to be rich in hits. Some 2.3% of all compounds tested hit in one or more screens of this group.
TAAR1 antag: human TAAR1 antagonism | Q96RJ0 | CHO RD-HGA16 TAAR1, Fluo-8 calcium fluorescence, antagonist | inhibition, % at 3 µM | 360,000 compounds, 1.5% hits | AID 624466;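 active = inhibition above a per-plate cutoff, the mean inhibition of test compounds on that plate plus 3 SD, cut at about 49% in these data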;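 note: 0% = DMSO plus EC80 beta-PEA response and 100% = DMSO alone without agonist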
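Assay system: CHO-derived RD-HGA16 cells stably expressing human TAAR1 plus Gα16. Timing: 140 s kinetic read after compound, 140 s after agonist. Technique: kinetic Fluo-8 calcium fluorescence measurement. Measure: % inhibition of agonist calcium response.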
TAAR1 agonist: human TAAR1 agonism; Q96RJ0; CHO RD-HGA16 TAAR1, Fluo-8 calcium fluorescence; vehicle wells 0%, saturating PEA agonist 100%; activation, % at 3 µM; 360,000 compounds, 0.99% hits; AID 624467;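 active = activation above the mean activation of all test compounds in the run plus 3 SD, cut at about 38% in these data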
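Repeats: no replicates (n 1) | Material: CHO-derived RD-HGA16 cells with stable Gα16 and human TAAR1 | Technique: Kinetic Fluo-8 calcium fluorescence | Schedule: 17-24 h seeding, 75 min 37 °C dye, 30 min RT | Evaluation: % activation from peak over basal fluorescence ratio, DMSO-to-PEA scaled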
OXTR potentiate: potentiates the human oxytocin receptor response; CHO-OTR cells, Fluo-8 calcium fluorescence, potentiator mode; 0% = oxytocin EC15, 100% = EC100; activation, % at 3 µM; AID 2445; 320,000 compounds, 0.061% hits;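 active = activation above that plate's cutoff, the mean activation of tested compounds plus 3 SD, cut at about 6.6% in these data, passing the limit was not always enough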;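 note: 100% uses oxytocin at 75 nM as the full agonist control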
Target sequence (P30559 whole entry, looked up): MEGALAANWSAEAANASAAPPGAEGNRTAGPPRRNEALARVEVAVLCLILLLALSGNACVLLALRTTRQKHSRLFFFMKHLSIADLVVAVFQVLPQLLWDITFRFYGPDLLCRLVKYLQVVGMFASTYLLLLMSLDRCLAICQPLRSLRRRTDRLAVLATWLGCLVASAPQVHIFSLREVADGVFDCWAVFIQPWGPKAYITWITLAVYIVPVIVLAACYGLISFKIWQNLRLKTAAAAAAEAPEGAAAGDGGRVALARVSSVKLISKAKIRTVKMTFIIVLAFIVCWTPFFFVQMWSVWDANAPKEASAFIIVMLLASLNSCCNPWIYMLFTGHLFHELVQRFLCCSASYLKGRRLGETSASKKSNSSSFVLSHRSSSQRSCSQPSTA
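Assay system: CHO cell line stably expressing human OTR. Reagent: EC15 oxytocin agonist. Dosing: single dose, 3.0 µM nominal final compound concentration. Timing: compound 6 min at room temperature before oxytocin, 100 s read. Signal: kinetic Fluo-8 calcium fluorescence. Controls: oxytocin EC15 low and EC100 high.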
V1R ag counter: V1a receptor agonism, counter-screen for OXTR agonists; CHO-V1R cells, Fluo-8 calcium fluorescence, agonist mode; 0% DMSO, 100% 3 nM vasopressin; 320,000 compounds, 0.25% hits; activation, % at 3 µM;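 active = activation above the mean activation of all tested compounds plus 3 SD, per screening run, cut at about 20% in these data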;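 note: signal is peak over basal fluorescence ratio across a 100 second FLIPR read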
OXTR ag: activates the human oxytocin receptor | P30559 | CHO-OTR cells, Fluo-8 calcium fluorescence; normalized: DMSO 0%, oxytocin 100% | activation, % at 3 µM | 320,000 compounds, 0.32% hits | AID 2435;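 active = activation above the mean of all tested compounds plus 3 SD, cutoff set per screening run, cut at about 20% in these data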;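 note: peak over basal fluorescence ratio from a 100 s FLIPR kinetic read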
* = called active by the depositor; · = no result shown.

SMILES	TAAR1 antag	TAAR1 agonist	OXTR potentiate	V1R ag counter	OXTR ag
CC1(C)CC(=O)C2=C(C1)N(c1ccc(F)cc1)C(=O)NC2(C(F)(F)F)C(F)(F)F	7	10	-4	-1	-1
COc1ccc(CNC(=O)CCC(=O)Nc2cccnc2)cc1	-1	5	-7	3	0
O=C(CCc1nc(-c2ccccc2F)no1)Nc1ccc(Oc2ccccc2)cc1	54*	12	-22	7	5
COc1ccc(-c2nn(-c3ccccc3)cc2C(=O)N2CCN(S(=O)(=O)c3ccccc3[N+](=O)[O-])CC2)cc1	20	15	·	·	·
OC(c1ccccc1)(c1ccccc1)C1CCN(CCCOc2cccc(OC(F)(F)F)c2)CC1	37	20	·	·	·
O=C(CSc1ncccc1C(=O)O)NCCC1=CCCCC1	77*	96*	4	1	2
OC(CNC1CCCCC1)CNC1CCCCC1	1	13	-8	1	0
Cc1cc(C(=O)COC(=O)c2ccc(NC(=O)CC#N)cc2)c(C)n1C1CC1	-2	4	·	·	·
COc1ccc(-c2ccc3[nH]c4c(c3c2)CCN2C(=O)[C@@H]([C@H](C)O)[C@@H](N(C)C(=O)Nc3ccc(F)cc3)C[C@@H]42)cc1	49*	7	·	·	·
COc1ccc2nc(-c3ccccc3)cc(C(=O)OCC(=O)N3CCCCC3)c2c1	56*	3	-2	0	-1
Cc1ccc(C(=O)N2N=C(c3ccc(NS(C)(=O)=O)cc3)CC2c2cccs2)cc1 (centres undefined)	-7	6	-5	0	-1
COc1ccc(OCCSc2nc3ccccc3n2CC(=O)O)cc1	5	15	2	0	2
CCOc1ccccc1N1C(=O)CC(Nc2ccc(N3CCOCC3)cc2)C1=O (centres undefined)	-5	3	-1	0	0
CN(C)CCCN(C(=O)c1ccc(S(=O)(=O)N2CCOCC2)cc1)c1nc2ccc(F)cc2s1	14	8	-4	5	2
COc1cc(C(=O)Nc2nccs2)c(Br)c(OC)c1OC	51*	16	-20	2	1
Cc1cc(C(=O)NNC(=S)NCC2CCCO2)cs1 (centres undefined)	3	12	-7	0	0
COc1ccc(N(Cc2cc3ccccc3[nH]c2=O)S(=O)(=O)c2ccccc2)cc1	33	3	-22	0	-2
CCCC1/C(=N/O)CC(c2ccccc2)NC1c1ccccc1 (centres undefined)	57*	18	-29	3	0
COc1ccc(NC(=S)c2ccncc2)cc1	3	41*	-14	4	3
O=C(c1cc(Br)ccc1Cl)N1CCCC1	8	2	-14	1	-2
CC(=O)C1C(c2ccccc2)c2c(n[nH]c2C)CC1(C)O (centres undefined)	-11	5	-8	-1	0
CCOc1ccc2nc(N(CCCN(C)C)C(=O)c3ccc(S(=O)(=O)N4CCc5ccccc5C4)cc3)sc2c1	38	43*	-10	10	13
CCCNS(=O)(=O)c1ccc(CCC(=O)Nc2cc(Cl)ccc2Oc2ccccc2)cc1	69*	9	·	·	·
Cc1ccc(S(=O)(=O)Nc2ccccc2/C=N/c2nc3ccccc3n2C)cc1	·	·	-4	-1	-1
C=CC[C@H](CC(=O)N(CCO)Cc1ccccc1)C(=O)N[C@H](COC(=O)[C@@H](CC=C)Cc1ccc(F)cc1)C(C)(C)C	51*	10	-1	0	-1
SMILES	TAAR1 antag	TAAR1 agonist	OXTR potentiate	V1R ag counter	OXTR ag
Cc1ccc(C2=NOC(C)(c3nnc(-c4cccc(Cl)c4)o3)C2)cc1 (centres undefined)	5	2	-2	1	-1
COc1ccc(-n2ncc3c(N4CCN(c5cc(C)ccc5C)CC4)ncnc32)cc1	103*	-3	-1	1	0
CCOC(=O)c1c(C)[nH]c(C)c1C(=O)CSc1nc2ccccc2n1CC	49*	15	-7	1	1
COc1ccc(N2CCN(C(=O)[C@@H]3CCCN3C3=NS(=O)(=O)c4ccccc43)CC2)cc1	-10	1	-5	0	1
CNC(=O)c1c(I)c(C(=O)NCC(=O)Nc2c(I)c(C(=O)O)c(I)c(C(=O)NCCO)c2I)c(I)c(N(C)C(C)=O)c1I	·	·	1	0	1
CC(=O)c1cccc(S(=O)(=O)Nc2cccnc2)c1	-7	6	-3	1	0
O=C(Cc1coc2ccc3ccccc3c12)NC1CCCc2ccccc21 (centres undefined)	1	-2	-10	1	-1
CC(=O)Nc1sc(/C(C#N)=C\c2cccc(Cl)c2)nc1-c1ccc(C)cc1	52*	33	-3	5	10
O=C(Cc1ccc(Br)cc1)NNC(=O)Nc1ccc(Cl)cc1	3	2	-5	2	1
C/C(=N/NS(=O)(=O)c1ccc(Br)cc1)c1ccc(NC(=O)c2ccc(C)o2)cc1	11	38*	-11	3	6
Fc1ccc(C2=CC(c3ccc(Br)o3)n3ncnc3N2)cc1 (centres undefined)	·	·	-12	34*	51*
Cc1ccc(Nc2nc(NCc3ccco3)c3ccccc3n2)cc1	-3	50*	-29	13	13
O=C1CCCCC1C(Nc1ccc(Br)cc1)c1ccccc1 (centres undefined)	41	25	-11	-2	-3
COc1ccc(NC(=O)CSc2nc3ccsc3c(=O)n2CCCCCC(=O)O)cc1	50*	4	2	0	0
COc1ccc(-n2nc(C(=O)NCC(=O)N(C)Cc3ccccc3)c3ccccc3c2=O)cc1OC	49*	9	-1	-1	-2
CC(OC(=O)CCc1nc2ccccc2[nH]c1=O)C(=O)c1ccccc1 (centres undefined)	30	11	-3	1	2
Cc1cc(C(=O)CSc2nc(N)cc(N)n2)c(C)n1CCc1ccc(F)cc1	17	39*	-14	2	5
CCC1CCCCN1CCCNC(=O)C1CCC(CNS(=O)(=O)c2c(C)cc(C)cc2C)CC1 (centres undefined)	1	3	-3	2	1
COc1ccccc1/C=C/C(=O)NC(=S)N1CCN(C)CC1	18	4	·	·	·
Cc1nn(-c2ccccc2)c(Cl)c1/C=N/NC(=O)OC(C)(C)C	54*	13	-4	5	-1
O=C(CSc1nnc(-c2ccccc2)o1)c1nnc(-c2ccccc2)o1	9	6	-7	0	0
C=CCC[C@H](Cc1ccc(F)cc1)C(=O)OC[C@@H](NC(=O)[C@@H](CC=C)CC(=O)N[C@@H](CO)Cc1ccccc1)C(C)(C)C	51*	13	-9	6	1
O=C(COC(=O)/C=C/c1ccco1)NCCc1ccccc1	47	39*	-5	0	0
